Results taken from ChEMBL document CHEMBL4813918, “From off-to on-target: New BRAF-inhibitor-template-derived compounds selectively targeting mitogen activated protein kinase kinase 4 (MKK4)” (Eur J Med Chem, 2021).

Experiments:
[1] = target: Mitogen-activated protein kinase kinase kinase kinase 5 (Homo sapiens) (UniProt Q9Y4K4); test: Binding affinity to wild type partial length human MAP4K5 (M1 to P297) expressed in Bacterial expression system assessed as residual activity at 100 nM measured by Kinomescan assay relative to control
[2] = target: T1, Dual specificity mitogen-activated protein kinase kinase 7 (Homo sapiens) (UniProt O14733); test: Binding affinity to wild type full length human MKK7 (M1 to R419 residues) expressed in mammalian expression system assessed as residual activity at 100 nM measured by Kinomescan assay
T1 sequence (whole entry): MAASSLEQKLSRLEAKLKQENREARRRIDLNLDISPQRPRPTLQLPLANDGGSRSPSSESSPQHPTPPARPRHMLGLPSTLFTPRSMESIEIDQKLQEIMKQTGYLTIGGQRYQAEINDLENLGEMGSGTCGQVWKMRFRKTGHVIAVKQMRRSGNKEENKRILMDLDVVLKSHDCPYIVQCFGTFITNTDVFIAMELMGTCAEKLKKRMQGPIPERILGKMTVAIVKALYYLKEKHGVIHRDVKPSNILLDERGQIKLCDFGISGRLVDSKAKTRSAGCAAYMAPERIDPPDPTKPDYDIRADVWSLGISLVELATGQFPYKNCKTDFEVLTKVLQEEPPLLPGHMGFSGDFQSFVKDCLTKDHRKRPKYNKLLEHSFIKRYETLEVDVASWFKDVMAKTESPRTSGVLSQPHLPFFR

[3] = target: Mitogen-activated protein kinase kinase kinase 20 (Homo sapiens) (UniProt Q9NYL2); test: Binding affinity to wild type partial length human ZAK (M1 to L331) expressed in bacterial expression system assessed as residual activity at 100 nM measured by Kinomescan assay
[4] = target: T2, Dual specificity mitogen-activated protein kinase kinase 4 (Mus musculus, UniProt P47809); test: Binding affinity to GST tagged mouse MKK4 expressed in Escherichia coli expression system measured by Kinomescan assay
T2 sequence (P47809 whole entry): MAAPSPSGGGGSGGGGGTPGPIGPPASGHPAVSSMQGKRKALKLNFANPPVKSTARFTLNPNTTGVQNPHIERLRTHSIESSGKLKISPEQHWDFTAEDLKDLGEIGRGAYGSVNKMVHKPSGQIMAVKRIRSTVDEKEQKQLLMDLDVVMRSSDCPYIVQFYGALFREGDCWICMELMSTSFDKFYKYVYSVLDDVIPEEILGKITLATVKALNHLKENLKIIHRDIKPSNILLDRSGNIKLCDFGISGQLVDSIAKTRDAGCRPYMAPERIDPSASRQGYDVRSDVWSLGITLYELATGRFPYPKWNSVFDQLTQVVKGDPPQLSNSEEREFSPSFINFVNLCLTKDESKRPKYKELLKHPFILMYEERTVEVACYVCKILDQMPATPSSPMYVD
Method in brief: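 Competition binding: compound competes with an immobilized multikinase inhibitor for the site on DNA-tagged MKK4. Bound kinase is quantified by qPCR. Kd values are determined in duplicate.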

Mitogen-activated protein kinase kinase kinase 20 (Homo sapiens), sequence (Q9NYL2 2-800 limits assumed): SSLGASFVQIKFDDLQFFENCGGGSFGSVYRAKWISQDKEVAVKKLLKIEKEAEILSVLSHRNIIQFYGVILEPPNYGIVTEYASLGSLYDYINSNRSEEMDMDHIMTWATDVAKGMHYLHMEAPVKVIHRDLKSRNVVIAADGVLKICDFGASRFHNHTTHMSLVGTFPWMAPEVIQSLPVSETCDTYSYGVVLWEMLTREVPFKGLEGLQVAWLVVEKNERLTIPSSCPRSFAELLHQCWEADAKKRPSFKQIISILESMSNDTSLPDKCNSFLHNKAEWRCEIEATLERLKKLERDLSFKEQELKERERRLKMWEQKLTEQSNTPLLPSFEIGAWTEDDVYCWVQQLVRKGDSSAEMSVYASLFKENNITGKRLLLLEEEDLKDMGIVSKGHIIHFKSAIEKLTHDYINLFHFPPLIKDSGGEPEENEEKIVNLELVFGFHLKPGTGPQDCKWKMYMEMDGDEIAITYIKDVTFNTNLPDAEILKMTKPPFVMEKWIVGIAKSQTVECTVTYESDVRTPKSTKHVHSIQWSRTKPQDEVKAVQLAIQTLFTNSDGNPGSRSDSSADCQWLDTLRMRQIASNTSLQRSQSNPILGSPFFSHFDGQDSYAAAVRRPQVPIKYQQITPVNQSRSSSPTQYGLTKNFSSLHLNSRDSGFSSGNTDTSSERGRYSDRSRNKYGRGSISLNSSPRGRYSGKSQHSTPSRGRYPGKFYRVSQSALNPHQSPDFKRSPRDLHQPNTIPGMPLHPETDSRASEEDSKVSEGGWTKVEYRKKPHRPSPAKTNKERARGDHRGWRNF
Mitogen-activated protein kinase kinase kinase kinase 5 (Homo sapiens), sequence (Q9Y4K4 whole entry, looked up, the tested form may be a part): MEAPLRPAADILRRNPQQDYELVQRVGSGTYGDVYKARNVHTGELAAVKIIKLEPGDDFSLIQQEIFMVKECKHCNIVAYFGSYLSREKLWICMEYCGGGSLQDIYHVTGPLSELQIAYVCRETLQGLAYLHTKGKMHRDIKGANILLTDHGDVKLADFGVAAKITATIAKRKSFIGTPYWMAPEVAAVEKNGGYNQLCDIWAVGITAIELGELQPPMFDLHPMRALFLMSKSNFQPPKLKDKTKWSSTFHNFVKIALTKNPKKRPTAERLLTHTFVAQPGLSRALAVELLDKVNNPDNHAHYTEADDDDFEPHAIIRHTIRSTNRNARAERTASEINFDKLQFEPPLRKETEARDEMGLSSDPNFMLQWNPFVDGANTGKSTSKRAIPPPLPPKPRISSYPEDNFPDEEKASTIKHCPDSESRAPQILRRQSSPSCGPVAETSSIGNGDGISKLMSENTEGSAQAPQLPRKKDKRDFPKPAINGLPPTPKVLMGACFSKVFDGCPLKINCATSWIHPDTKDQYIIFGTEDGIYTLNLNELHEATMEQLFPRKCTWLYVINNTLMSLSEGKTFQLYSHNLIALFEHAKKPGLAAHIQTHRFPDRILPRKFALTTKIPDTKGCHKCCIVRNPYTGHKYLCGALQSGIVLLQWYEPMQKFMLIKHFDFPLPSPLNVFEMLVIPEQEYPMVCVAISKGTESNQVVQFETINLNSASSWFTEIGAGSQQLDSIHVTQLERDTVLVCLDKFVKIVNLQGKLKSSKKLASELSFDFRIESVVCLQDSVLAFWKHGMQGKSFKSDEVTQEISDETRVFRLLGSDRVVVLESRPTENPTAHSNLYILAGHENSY

| SMILES | Activity [1] | Activity [2] | Activity [3] | Kd [4] |
| --- | --- | --- | --- | --- |
| Cc1nc(NC(C)CO)c2c(n1)[nH]c1ccc(O)cc12 (stereo unspecified) | 95% | 100% | 81% | – |
| O=C(c1cccc(NS(=O)(=O)Cc2ccccc2)c1F)c1c[nH]c2ncc(-c3cnc(C4CC4)nc3)cc12 | 82% | 86% | 80% | 1.1 nM |
| O=C(c1cccc(NS(=O)(=O)Cc2ccccc2)c1F)c1c[nH]c2ncc(-c3ccncc3)cc12 | 26% | 95% | 0.95% | – |
| CCCC(=O)Nc1ccc(F)c(C(=O)c2c[nH]c3ncc(-c4ccc(Cl)cc4)cc23)c1F | 91% | 94% | 78% | – |
| COc1ncc(-c2cnc3[nH]cc(C(=O)c4cccc(NS(=O)(=O)Cc5ccccc5)c4F)c3c2)cn1 | 86% | 70% | 38% | 0.85 nM |
| COCCS(=O)(=O)Nc1ccc(F)c(C(=O)c2c[nH]c3ncc(-c4ccc(Cl)cc4)cc23)c1F | 100% | 75% | 58% | – |
| C#Cc1cnc2[nH]cc(C(=O)c3c(F)ccc(NS(=O)(=O)CCC)c3F)c2c1 | 89% | 100% | 1.4% | – |
| CCCCCCS(=O)(=O)Nc1ccc(F)c(C(=O)c2c[nH]c3ncc(-c4ccc(Cl)cc4)cc23)c1F | 99% | 81% | 73% | – |
| O=C(c1cccc(NS(=O)(=O)Cc2ccccc2)c1F)c1c[nH]c2ncc(-c3cccnc3)cc12 | 20% | 85% | 1.7% | – |
| CS(=O)(=O)Nc1cccc(C(=O)c2c[nH]c3ncc(-c4ccc(Cl)cc4)cc23)c1F | 78% | 81% | 27% | – |
| O=C(c1c(F)ccc(NS(=O)(=O)CCCF)c1F)c1c[nH]c2ncc(-c3ccc(Cl)cc3)cc12 | 80% | 100% | 1.4% | – |
| O=C(c1c(F)ccc(NS(=O)(=O)c2ccccc2)c1F)c1c[nH]c2ncc(-c3ccc(Cl)cc3)cc12 | 83% | 83% | 4.9% | – |
| CCCS(=O)(=O)Nc1cccc(C(=O)c2c[nH]c3ncc(-c4ccc(Cl)cc4)cc23)c1Cl | 79% | 100% | 68% | – |
| O=C(c1cccc(NS(=O)(=O)Cc2ccccc2)c1F)c1c[nH]c2ncc(-c3cc4c(cc3Cl)OCCO4)cc12 | 98% | 100% | 94% | 3.5 nM |
| CCCS(=O)(=O)Nc1ccc(F)c(C(=O)c2c[nH]c3ncc(-c4cc5c(cc4Cl)OCO5)cc23)c1F | 99% | 100% | 26% | – |
| Cc1cc(F)ccc1-c1cnc2[nH]cc(C(=O)c3cccc(NS(=O)(=O)Cc4ccccc4)c3F)c2c1 | 97% | 98% | 90% | – |
| CCCS(=O)(=O)Nc1ccc(F)c(C(=O)c2c[nH]c3ncc(-c4ncccn4)cc23)c1F | 92% | 90% | 39% | – |
| O=C(c1c(F)ccc(NS(=O)(=O)Cc2ccccc2)c1F)c1c[nH]c2ncc(-c3ccc(Cl)cc3)cc12 | 94% | 100% | 30% | – |
| CCCS(=O)(=O)Nc1ccc(F)c(C(=O)c2c[nH]c3ncc(-c4cc5c(cc4Cl)OCCO5)cc23)c1F | 98% | 97% | 20% | – |
| CCCS(=O)(=O)Nc1ccc(F)c(C(=O)c2c[nH]c3ncc(-c4cccs4)cc23)c1F | 48% | 98% | 2.9% | – |
| CCS(=O)(=O)Nc1ccc(F)c(C(=O)c2c[nH]c3ncc(-c4ccc(Cl)cc4)cc23)c1F | 82% | 89% | 8.3% | – |
| O=C(c1c(F)ccc(NS(=O)(=O)CCC(F)(F)F)c1F)c1c[nH]c2ncc(-c3ccc(Cl)cc3)cc12 | 54% | 100% | 3.5% | – |
| CCCS(=O)(=O)Nc1ccc(F)c(C(=O)c2c[nH]c3ncc(-c4ccccc4Cl)cc23)c1F | 79% | 100% | 7.6% | – |
| CS(=O)(=O)Nc1ccc(F)c(C(=O)c2c[nH]c3ncc(-c4ccc(Cl)cc4)cc23)c1F | 63% | 87% | 2.6% | – |
| CCCCS(=O)(=O)Nc1ccc(F)c(C(=O)c2c[nH]c3ncc(-c4ccc(Cl)cc4)cc23)c1F | 75% | 100% | 29% | – |

Next, values leading:

| Activity [1] | Activity [2] | Activity [3] | Kd [4] | SMILES |
| --- | --- | --- | --- | --- |
| 76% | 90% | 0.45% | – | CCCS(=O)(=O)Nc1ccc(F)c(C(=O)c2c[nH]c3ncc(-c4ccc5c(c4)OCO5)cc23)c1F |
| 84% | 100% | 2.2% | – | CCCS(=O)(=O)Nc1ccc(F)c(C(=O)c2c[nH]c3ncc(-c4ccc5c(c4)OCCO5)cc23)c1F |
| 29% | 100% | 0.5% | – | CCCS(=O)(=O)Nc1ccc(F)c(C(=O)c2c[nH]c3ncc(-c4ccccc4)cc23)c1F |
| 28% | 97% | 0.7% | – | CCCS(=O)(=O)Nc1ccc(F)c(C(=O)c2c[nH]c3ncc(-c4cccc(C)c4)cc23)c1F |
| 48% | 100% | 5.3% | 8.2 nM | CCCS(=O)(=O)Nc1ccc(F)c(C(=O)c2c[nH]c3ncc(-c4ccc(Cl)cc4)cc23)c1F [VEMURAFENIB] |
| 100% | 100% | 19% | – | CCCS(=O)(=O)Nc1ccc(F)c(C(=O)c2c[nH]c3ncc(-c4ccc(F)cc4Cl)cc23)c1F |
| 84% | 87% | 1.6% | – | CCCS(=O)(=O)Nc1ccc(F)c(C(=O)c2c[nH]c3ncc(-c4ccc(OC)cc4OC)cc23)c1F |
| 28% | 89% | 0.85% | – | CCCS(=O)(=O)Nc1ccc(F)c(C(=O)c2c[nH]c3ncc(-c4ccc(C)cc4)cc23)c1F |
| 43% | 100% | 16% | – | CCCS(=O)(=O)Nc1ccc(F)c(C(=O)c2c[nH]c3ncc(-c4ccccc4OC)cc23)c1F |
| 86% | 84% | 8.9% | – | CCCS(=O)(=O)Nc1ccc(F)c(C(=O)c2c[nH]c3ncc(-c4cnc(OC)nc4)cc23)c1F |
| 78% | 95% | 2.1% | – | CCCS(=O)(=O)Nc1ccc(F)c(C(=O)c2c[nH]c3ncc(-c4ccco4)cc23)c1F |
| 100% | 100% | 14% | – | CCCS(=O)(=O)Nc1ccc(F)c(C(=O)c2c[nH]c3ncc(-c4ccc(F)cc4C)cc23)c1F |
| 14% | 84% | 18% | – | CCCS(=O)(=O)Nc1ccc(F)c(C(=O)c2c[nH]c3ncc(-c4ccc(OC)c(OC)c4)cc23)c1F |
| 80% | 81% | 3.5% | – | CCCS(=O)(=O)Nc1ccc(F)c(C(=O)c2c[nH]c3ncc(-c4cncnc4)cc23)c1F |
